# Hits are enriched below; roughly 4.9% of the tested compounds scored in any of these assays.
# STAT3 inh: STAT3 signaling inhibition | U3A cells, IL-6 STAT3-luciferase reporter, luminescence; host cell line lacks STAT1 | inhibition, % at 5.5 µM | 190,000 tested, 0.89% active | AID 862;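 active = inhibition above the mean inhibition across all screened compounds plus 3 SD, cut at about 44% in these data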;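 note: 0% = DMSO only wells and 100% = 100 µM nifuroxazide control wells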
# NF-kB neuron act: compounds increasing NF-kB expression in human neuronal cells; NF-kB reporter expression; active compounds read high; fold change at 12.5 µM; 190,000 tested, 1.6% active; in the data active = fold change above about 3.3
# STAT1 inh: reduces IFN-gamma driven STAT1 reporter signal; NIH 3T3 STAT1-luciferase reporter, luminescence; inhibition, % at 5.5 µM; 200,000 tested, 0.35% active; AID 920;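 active = inhibition above a set limit, the mean inhibition across all tested compounds plus 3 SD, cut at about 34% in these data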;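 note: 0% = IFN-gamma with DMSO and 100% = IFN-gamma with 300 µM nifuroxazide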
# STAT3 act: activators of IL-6 induced STAT3 signaling; U3A cells, IL-6 STAT3-luciferase reporter, luminescence; 100% = signal with IL-6 EC80 alone; activation (% of control), % at 5.6 µM; 190,000 tested, 0.91% active;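 active = activation above the screen-wide mean of compound activation plus 3 SD, cut at about 130% in these data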;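 note: 0% = background luminescence of wells with medium and substrate only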
#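 Detection: reporter luminescence signal / Assay system: STAT1-lacking human U3A cells, STAT3 luciferase reporter / Incubation: compound pre-incubation 1 h before IL-6, then 6 h stimulation at 37 °C / Control set: IL-6-only high control / Read-out: % activation relative to IL-6 control / Probe or stimulus: Interleukin-6, 33 ng/mL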
# STAT1 activator: STAT1 signaling activation; NIH 3T3 STAT1-luciferase reporter, IFN-gamma, luminescence; 100% = IFN-gamma alone, no compound; activation (% of control), % at 5.5 µM; 200,000 tested, 2.6% active;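 active = activation above the screen-wide mean activation plus 3 SD, cut at about 130% in these data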;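 note: raw ratio to IFN-gamma control signal so 100% means no change and 0% no light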
# APP 5'UTR act: activates APP 5'UTR luciferase reporter; SH-SY5Y APP 5'UTR luciferase reporter, luminescence; zero percent = DMSO vehicle wells; activation, % at 2 µM; 190,000 tested, 1% active; AID 1276;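 active = activation above a set limit, based on mean plus 3 SD of controls, cut at about 140% in these data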
# An asterisk follows results filed as active; x = no result shown.
SMILES,STAT3 inh,NF-kB neuron act,STAT1 inh,STAT3 act,STAT1 activator,APP 5'UTR act
N#Cc1ccc(-c2ccccc2)nc1SCC(=O)c1cccc(Cl)c1,21,1.1,-3,91,103,-9
O=[N+]([O-])c1ccc(Cc2nnc(-c3ccccc3Cl)o2)cc1,31,3.6*,3,81,97,166*
Brc1ccccc1/C=N/Nc1ccccn1,-37,2.1,-25,133,122,42
Cc1ccc(-n2c(SCC(=O)NCC3CCCO3)nc3n[nH]c(C)c3c2=N)cc1Cl (configuration not stated),45*,0.5,6,66,95,-7
CCC(C)(C)C1CCC(=NNC(=S)Nc2cccnc2)CC1 (configuration not stated),0,0.86,-8,102,107,17
O=C(CCCCCCCC(=O)NNC(=O)Nc1ccccc1)NNC(=O)Nc1ccccc1,-5,1,11,109,90,1
O=C(Oc1ccc(-c2cn3c(n2)SCC3)cc1)c1ccccc1,8,2.1,-11,95,110,15
COc1ccc(/C=N/n2cnnc2SCCO)cc1OC,-13,1.4,1,112,99,9
Nc1nc(Nc2ccc(Cl)cc2)nc2ccccc12,62*,6*,24,50,78,115
CCOC(=O)c1ccc(N=Nc2c(C)c(C#N)c(O)[nH]c2=O)cc1,2,3.6*,-1,106,101,135*
CC(C)NC(=O)c1cc(-c2ccco2)on1,-1,1.5,-18,103,117,35
O=C(N/N=C/c1ccccc1C(F)(F)F)c1ccc(O)cc1,-14,1.7,-33,115,130*,45
O=C(CSc1nnc(-c2ccccc2Cl)o1)Nc1ccc2c(c1)OCCO2,3,2.2,1,99,98,141*
O=C(Nc1nccs1)c1cc2c(s1)-c1ccccc1OC2,14,2.3,-51,96,146*,96
COCCCNC(=O)/C(=C\c1cccn1C)NC(=O)c1cccs1,15,1,5,88,95,-1
COc1ccc(/C=C/C2=NN(C)C(=O)CC2)cc1,19,3.4*,-31,86,127,149*
O=C(CCNc1ccccc1)c1ccc2c(c1)OCO2,6,3.1,-52,100,148*,55
C=CCN=c1scc(-c2ccccc2)n1/N=C/c1ccccn1,25,7.5*,-126,78,215*,99
O=C(NNc1nc(N2CCOCC2)nc(N2CCOCC2)n1)Nc1ccc(Cl)cc1,7,1.1,-1,97,99,17
Cc1cc(C(=O)CN2C(=O)c3ccccc3S2(=O)=O)c(C)n1CC1CCCO1 (configuration not stated),112*,0.32,79*,10,27,-86
COC(=O)C(C)n1cnc2c(cnn2-c2ccc(Cl)cc2)c1=O (configuration not stated),8,1.2,-32,98,129*,6
Clc1ccsc1-c1csc(-c2cccnc2)n1,-27,2.4,-31,131,129*,27
O=C(COc1ccc(F)cc1)N1CCC(c2ccccc2)C1 (configuration not stated),-9,2,-39,111,136*,47
Cc1occc1C(=O)N/N=C/c1ccc(Br)s1,10,2.6,-46,96,139*,66
c1ccc(CNc2nc(-c3cccnc3)cs2)cc1,17,2.1,-14,87,112,8
SMILES,STAT3 inh,NF-kB neuron act,STAT1 inh,STAT3 act,STAT1 activator,APP 5'UTR act
CC1(C)CC(CC(=O)Nc2ccccc2[N+](=O)[O-])C(=O)O1 (configuration not stated),-3,1.2,0,106,100,23
COc1ccc(OCCC(=O)OCC(=O)NCCc2ccccc2)cc1,8,1.1,-23,95,118,22
C=CCNC(=O)c1ccc(-c2nc(-c3ccccc3)cs2)cc1,12,2.1,-51,99,146*,57
O=c1c(-c2ccco2)[n+]([O-])c2ccccc2n1OCc1ccccc1[N+](=O)[O-],5,1.3,4,100,94,9
O=C(Nc1ccc2c(c1)OCO2)OCc1ccccc1,6,5.1*,-38,99,135*,140*
Clc1ccc(-c2cc(CSc3cccc(Cl)c3)on2)cc1,29,1.3,2,81,98,x
CN1C(=O)N(C)C2(c3ccccc3)N(C)C(=O)NC12c1ccccc1 (configuration not stated),8,1.9,2,98,98,8
COc1ccc(N2CCN(C(=O)CSc3nnc(-c4ccco4)n3C)CC2)cc1,7,0.78,-5,96,104,7
Cc1cccc(C)c1OCC(=O)Nc1cccc(-c2nnc(-c3ccccc3)o2)c1,15,0.6,-7,90,106,4
CCOC(=O)c1nc(NCCc2ccccc2)sc1C,6,2.4,-34,99,132*,15
Clc1ccc2nc(N3CCN(c4ccccc4)CC3)sc2c1,5,3.5*,-40,98,137*,27
COCCn1c(-c2ccccc2)csc1=Nc1cccnc1,10,1.1,12,98,89,1
COc1cc(C2C(C#N)=C(N)Oc3cc(N(C)C)ccc32)cc2c1OCO2 (configuration not stated),-29,4.8*,-12,131,111,-97
CCN1CCN(C(=S)c2ccc([N+](=O)[O-])cc2)CC1,6,1,4,94,96,4
CC(C)CCSc1nc2ccccc2[nH]1,11,1.1,-31,91,129*,100
O=C(CNCCO)N1CCc2ccccc21,-12,1.2,1,113,99,-9
c1ccc2nc(-c3ccc(N4CCOCC4)cc3)ccc2c1,99*,2.4,68*,22,38,x
CC(C)c1ccc(C(=O)NN2C(=O)C3CCCCC3C2=O)cc1 (configuration not stated),17,1.6,-48,92,144*,55
Fc1ccccc1Cn1nnc(-c2ccc3c(c2)OCO3)n1,-5,5.7*,-39,108,136*,166*
CCC(COC)NC(=O)CCc1nnc(Cc2cccc(C(F)(F)F)c2)o1 (configuration not stated),10,1.9,-17,95,114,22
COc1cccc(-c2cc(C(=O)N3CCCCCC3)no2)c1,28,7.2*,-25,81,122,151*
O=C(Nc1ccccc1Br)c1ccc(OC(=S)N2CCOCC2)cc1,14,2.3,-40,90,135*,78
COc1ccc(/C=N/N2C(=O)C3C4C=CC(CC4)C3C2=O)c(OC)c1 (configuration not stated),2,1.2,-16,102,115,15
c1ccc(OCc2nc3ccccc3s2)cc1,-6,4.3*,-45,109,141*,126
Cc1c(-c2cccc(Cl)c2)nc2ccccc2c1C(=O)OCC(=O)Nc1ccc2c(c1)OCO2,7,0.5,6,96,95,-7
CC(C)c1ccc(-c2nnn(CCC(=O)O)n2)cc1,78*,0.39,48*,39,57,-82
COc1ccc(S(=O)(=O)NCC(=O)Nc2cccc(C)c2C)cc1OC,11,1.1,2,96,97,6
CCSCCOC(=O)C1=C(C)NC2=C(C(=O)CCC2)C1c1coc2ccccc2c1=O (configuration not stated),-51,0.8,5,144*,95,-13
